# Read-outs that look alike come from different tables or passages of the source.
# How the values were obtained:
# [1] = test system: T. gondii RH M190D4; assay: T. gondii growth in HFF monolayer, [3H]uracil incorporation; assay type: cell-based, Toxoplasma gondii
# How it was run: (§1)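 Confluent human fibroblasts infected with tachyzoites with or without test compound. After 72 h, washed and pulsed with [3H]uracil for 4 h, then washed and solubilized. Acid-precipitable radioactivity counted by liquid scintillation. EC50 by nonlinear regression.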
# [2] = test system: T. gondii Prugniaud; assay: as above; assay type: cell-based; details: Toxoplasma gondii, read-out: EC50 (nM ± SD)
# How it was run: as §1
# [3] = test system: T. gondii type II Prugniaud strain; assay: Bradyzoite differentiation, SRS9/P36 expression by IFA; assay type: cell-based, Toxoplasma gondii
# [4] = test system: T. gondii RH WT; assay: T. gondii growth in HFF monolayer, [3H]uracil incorporation; assay type: cell-based; details: Toxoplasma gondii
# How it was run: as §1
# [5] = test system: T. gondii RH WT; assay: Immunofluorescence of intracellular T. gondii; assay type: cell-based, Toxoplasma gondii; details: IFA, 24 h, 40 nM FR235222, 1 µM pyrimethamine
# How it was run: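 Confluent HFF monolayers infected with RH tachyzoites with 40 nM test compound, 0.1% DMSO or 1 µM pyrimethamine for 24 h. Fixed/permeabilized 20 min (3% formaldehyde, 0.2% Triton X-100) and blocked with 5% FBS/5% goat serum. Stained with anti-AcH4 antiserum and anti-IMC1 monoclonal (1:1,000), Alexa 568/488 secondaries, and Hoechst 33258 for DNA.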
# [6] = test system: 20.m00351 mRNA, T. gondii type II Prugniaud strain; assay: Semiquantitative RT-PCR of 20.m00351 mRNA; assay type: cell-based, Toxoplasma gondii; details: 40 nM FR235222 for 3 d, n = 3
# [7] = test system: histone H4 acetylation in T. gondii TgHDAC3^T99A resistant line; assay: Immunoblot of histone acetylation in extracellular tachyzoites; assay type: cell-based, Toxoplasma gondii; details: 20 nM FR235222, immunoblot
# [8] = test system: HFFs; assay: Mammalian host cell proliferation; assay type: cell-based, human; details: in vitro, parasites versus HFF cells
# [9] = test system: histone H4 acetylation in T. gondii RH WT; assay: Immunoblot of histone acetylation in extracellular tachyzoites; assay type: cell-based, Toxoplasma gondii
# [10] = test system: N. caninum; assay: N. caninum growth in HFF monolayer; assay type: cell-based, Neospora caninum; details: read-out: EC50 (nM ± SD), mean ± SD
# [11] = test system: P. falciparum; assay: Antimalarial activity in vitro, P. falciparum intraerythrocytic growth; assay type: cell-based, Plasmodium falciparum; details: 3D7 chloroquine sensitive, Dd2 chloroquine resistant, Fig. 1 C, n = 4
# How it was run: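 Drug exposure: 48 h for asynchronous 3D7 and Dd2 cultures, 20 h for plasmion-enriched 3D7 schizonts. Growth was read by […] incorporation, and EC50 was derived by nonlinear regression.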
# [12] = test system: histone H4 acetylation in T. gondii TgHDAC3^T99I resistant line; assay: Immunoblot of histone acetylation in extracellular tachyzoites; assay type: cell-based, Toxoplasma gondii; details: 20 nM FR235222, immunoblot
# [13] = read-out: EC50 (nM ± SD), T. gondii RH M190D4 (FR235222-resistant mutant, TgHDAC3 T99A) in HFF monolayer, [3H]uracil incorporation, mean ± SD
# [14] = read-out: EC50, T. gondii intracellular growth
compound,measurement,setting,value
"CCC(=O)CCCCC[C@@H]1NC(=O)[C@H]2CCCCN2C(=O)[C@H]([C@@H](C)CC)NC(=O)[C@H](Cc2cn(OC)c3ccccc23)NC1=O [Apicidin, apicidin]",EC50,[1]; [13],67 ± 16 nM
"CCc1nc(N)nc(N)c1-c1ccc(Cl)cc1 [Pyrimethamine, pyrimethamine]",EC50,"[1]; Toxoplasma gondii, read-out: EC50 (nM ± SD)",300 ± 11 nM
same,EC50,[2],195 ± 1 nM
same,induction of SRS9/P36,"[3]; 1 µM pyrimethamine, 2–3 d, IFA with anti-P36",very weak induction
same,EC50,"[4]; read-out: EC50 (nM ± SD), SD",285 ± 61 nM
same,EC50,[4]; [14],300 nM
same,AcH4 signals in nuclei of treated parasites versus DMSO control,[5],not observed
O=C(CCCCCN1C(=O)c2cccc3cccc(c23)C1=O)NO [Scriptaid],EC50,[4]; [14],400 nM
FR235222,20.m00351 mRNA levels,[6],accumulated
same,EC50,[1]; [13],62 ± 5 nM
same,increase of AcH4 signals,[7],approximately threefold
same,sensitivity of parasites relative to HFF cells,[8],~10 times
same,parasitic vacuoles expressing SRS9/P36,"[3]; 40 nM FR235222, 2–3 d, IFA with anti-P36, n = 2",~80%
same,increase of AcH4 signals,"[9]; WT, 20 nM FR235222, immunoblot",approximately eightfold
same,increase of AcH4 signals,"[9]; extracellular tachyzoites incubated with drug 4 h, immunoblot",approximately eightfold
same,acetylation of histones H2B (K12 and K15) and H3K9,"[9]; immunoblot, FR235222 treatment (Fig. S2)",not affected
same,EC50,[10],8 ± 2 nM
same,comparison of EC50s on clones 3D7 and Dd2,[11],equivalent
same,AcH4 signals in nuclei of treated parasites versus DMSO control,[5],higher
same,change of AcH4 signals,[12],remained unchanged

# Source: PMC2715132 (The Journal of Experimental Medicine, 2009)
